This note sets out measurements from ChEMBL document CHEMBL4706564 (Eur J Med Chem, 2020).

SMILES strings stand for the structures.

Data set [1] is described as follows: cells. Type of data set: cell-based, Ebolavirus, HEK293T. Particulars: Orthoebolavirus, Mayinga, HEK-293T.
A short description of data set [2]: cells. Particulars: Vesicular stomatitis virus, HEK-293T. Type of data set: cell-based, HEK293T.
Data set [3] is described as follows: Cytotoxicity against human HEK293T cells incubated for 48 hrs by MTT assay. Type of data set: cell-based, HEK-293T. Conditions: HEK293T cells. The essentials:
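HEK293T cells at 10⁵ cells/ml were added to two-fold compound dilutions in 10% DMEM and incubated 48 h at 37 °C, 5% CO2. MTT (5 mg/ml stock in PBS, 1/10 volume) was added for 2 h, and formazan was dissolved in DMSO before reading optical density. Each concentration was run in triplicate. CC50 was the concentration giving 50% cell death, or halving OD versus control.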
On the technique in general: Formazan colour is commonly taken as a measure of viable cells.

Data set [4] can be described thus: in vitro. Conditions: human, HEK293T cells.
Data set [5] deals with Influenza A virus. Put plainly: Antiviral activity against Influenza A virus (H1N1). In kind it is functional, organism-based.

As usually defined, the IC50 is the point on the concentration scale where inhibition reaches its midpoint. High values mean weaker potency in that assay, low ones greater potency in that assay. Broadly, the CC50 is the concentration giving 50% cytotoxicity. A lower CC50 goes with harm at low concentration. For the compound `CC1(C)[C@H]2CC[C@]1(C)[C@H](OC(=O)CCCN1CCCCC1)C2`, the values for the IC50 in data set [1] and in data set [2] were 0.3 µM and 50.1 µM, respectively. In data set [3], this compound gave a CC50 at 48 h of 74.8 µM. The selectivity ratio in data set [4] is 230.

With `CC1(C)[C@H]2CC[C@]1(C)[C@H](OC(=O)CCN1CCCCCC1)C2`, the IC50 was 5.1 µM in data set [1] and 191 µM in data set [2]. Also, the CC50 at 48 h in data set [3] is 182 µM. For the same compound, the selectivity ratio in data set [4] worked out at 36.

Consider `CC1(C)[C@@H]2CC[C@@]1(C)[C@H](NC(=O)CN1CCOCC1)C2`, for which the values for the IC50 in data set [1] and in data set [2] were 5.7 µM and 838 µM, respectively. Moreover, the CC50 at 48 h in data set [3] is 838 µM. Moreover, the selectivity ratio in data set [4] was found to be 147.

`CC1(C)[C@H]2CC[C@]1(C)[C@H](OC(=O)CCCCN1CCCCC1)C2`: the half-inhibitory concentration (IC50) turned out to be 0.6 µM in data set [1] and 105 µM in data set [2]. Moreover, the midpoint of cytotoxicity in data set [3], the CC50 at 48 h, lay at 101 µM. In data set [4], the selectivity ratio amounted to 162.

`CC1(C)[C@@H]2CC[C@@]1(C)[C@H](NC(=O)CCCN1CCOCC1)C2`: the IC50 in data set [1] was determined as 9.4 µM; in data set [2], 172 µM. This compound yielded a CC50 at 48 h in data set [3] of 172 µM. Further, the selectivity ratio in data set [4] was 18.

In the case of `CN1CCN(CCC(=O)N[C@@H]2C[C@H]3CC[C@]2(C)C3(C)C)CC1`, the results for the IC50 in data set [1] and in data set [2] were 2.6 µM and 486 µM, respectively. Moreover, in data set [3], it took 486 µM to reach half-maximal cytotoxicity (CC50 at 48 h). For the same compound, in data set [4], the selectivity ratio came to 187.

Take `CC1(C)[C@@H]2CC[C@@]1(C)/C(=N/CCO)C2`: 5.1 µM corresponded to half-maximal inhibition in data set [5] (IC50).

Turning to `CC1(C)[C@H]2CC[C@]1(C)[C@H](OC(=O)CN1CCN(Cc3ccccc3)CC1)C2`, the IC50 in data set [1] was 1.3 µM; in data set [2], 39.8 µM. Moreover, the CC50 at 48 h in data set [3] is 59.4 µM. Also, in data set [4], the selectivity ratio stood at 44.

As to `CC1CCN(CCC(=O)N[C@@H]2C[C@H]3CC[C@]2(C)C3(C)C)CC1`, the results for the IC50 in data set [1] and in data set [2] were 2.6 µM and 93.6 µM, respectively. In data set [3], this compound returned a cytotoxic concentration (CC50) at 48 h of 93.6 µM. In data set [4], the selectivity ratio came to 36.

As to `CCN1CCN(CC(=O)N[C@@H]2C[C@H]3CC[C@]2(C)C3(C)C)CC1`, the figures for the concentration for half-maximal inhibition (IC50) in data set [1] and in data set [2] were 8.5 µM and 660 µM, respectively. For the same compound, the CC50 at 48 h in data set [3] amounted to 660 µM. In data set [4], the selectivity ratio was 78.

Take `CC1(C)[C@H]2CC[C@]1(C)[C@H](OC(=O)CCCN1CCOCC1)C2`: the results for the IC50 in data set [1] and in data set [2] were 6.5 µM and 288 µM, respectively. This compound also yielded a 50% cytotoxic concentration (CC50) at 48 h in data set [3] of 210 µM. In data set [4], the selectivity ratio turned out to be 33.

With `CCN(CC)CCC(=O)O[C@@H]1C[C@@H]2CC[C@@]1(C)C2(C)C`, the IC50 stood at 12.4 µM in data set [1] and 411 µM in data set [2]. Further, in data set [3], the CC50 at 48 h was 327 µM. Further, in data set [4], the selectivity ratio stood at 26.

Take `CC1(C)[C@H]2CC[C@]1(C)[C@H](OC(=O)CCCN1CCN(CCN)CC1)C2`: the results for the IC50 in data set [1] and in data set [2] were 0.6 µM and 50.4 µM, respectively. For the same compound, in data set [3], the CC50 at 48 h was 71.1 µM. For the same compound, in data set [4], the selectivity ratio was 125.

Take `CC1CCN(CC(=O)O[C@@H]2C[C@@H]3CC[C@@]2(C)C3(C)C)CC1`: the values for the IC50 in data set [1] and in data set [2] were 8.5 µM and 35 µM, respectively. In addition, it took 71.6 µM to reach half-maximal cytotoxicity in data set [3] (CC50 at 48 h). Besides, the selectivity ratio in data set [4] stood at 8.

Consider `CC1(C)[C@H]2CC[C@]1(C)[C@H](OC(=O)CN1CCOCC1)C2`, for which the half-maximal inhibitory concentration (IC50) in data set [1] was 24.9 µM; in data set [2] it was 291 µM. For the same compound, half-maximal cytotoxicity in data set [3] (CC50 at 48 h) was put at 327 µM. In data set [4], the selectivity ratio came to 13.

As for `CC1(C)[C@H]2CC[C@]1(C)[C@H](OC(=O)CN1CCN(CCO)CC1)C2`, the IC50 stood at 13.9 µM in data set [1] and 394 µM in data set [2]. The same compound gave a CC50 at 48 h in data set [3] of 296 µM. For the same compound, the selectivity ratio in data set [4] amounted to 21.

Regarding `CC1(C)[C@H]2CC[C@]1(C)[C@H](OC(=O)CCCN1CCN(CCO)CC1)C2`, the IC50 in data set [1] worked out at 0.3 µM; in data set [2], 192 µM. In data set [3], this compound came in with a CC50 at 48 h of 224 µM. Moreover, in data set [4], the selectivity ratio came to 658.
